# Assay results published in ChEMBL document CHEMBL4177576, “Linker structure-activity relationships in fluorodeoxyglucose chlorambucil conjugates for tumor-targeted chemotherapy” (Bioorg Med Chem, 2017).
# Calls of active or inactive are those of the source. No cut-off for these calls is given here.
# Assays:
# Fibroblast = assay: Cytotoxicity against human fibroblasts assessed as inhibition of cell growth incubated for 48 hrs by resazurin reduction test; type: cell-based
# Procedure, shortened: (§1)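 Monolayers grown in MEM with 10% fetal calf serum, pyruvate, vitamins, non-essential amino acids and gentamicin at 37 °C, 5% CO2. Cells were seeded at 5×10^3/well and left 16 h to adhere. Compounds were added from DMSO stocks (final 0.5% DMSO) for 48 h continuous exposure, in triplicate. Resazurin 25 μg/mL was then added for 1 h and fluorescence read at 530/590 nm. IC50 was taken from concentration–cell number curves as % of control after blank subtraction.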
# MCF7 = assay: Cytotoxicity against human MCF7 assessed as inhibition of cell growth incubated for 48 hrs by resazurin reduction test; type: functional, cell-based; details: MCF7, 48 h; procedure, shortened: as §1
# M4Beu cell line = assay: Cytotoxicity against human M4Beu assessed as inhibition of cell growth incubated for 48 hrs by resazurin reduction test; type: functional, cell-based; procedure, shortened: as §1
# PC-3 = assay: Cytotoxicity against human PC3 assessed as inhibition of cell growth incubated for 48 hrs by resazurin reduction test; type: functional, cell-based; details: PC-3, 48 h; procedure, shortened: as §1
# A549 = assay: Cytotoxicity against human A549 assessed as inhibition of cell growth incubated for 48 hrs by resazurin reduction test; type: functional, cell-based; details: A549, 48 h; procedure, shortened: as §1
# PA-1 = assay: Cytotoxicity against human PA1 assessed as inhibition of cell growth incubated for 48 hrs by resazurin reduction test; type: functional, cell-based; details: PA-1, 48 h; procedure, shortened: as §1
# A549 (Homo sapiens) [1] = assay: Cytotoxicity against human A549 assessed as inhibition of cell growth up to 200 uM incubated for 48 hrs in absence of 50 uM chlorambucil by resazurin reduction test
# A549 (Homo sapiens) [2] = assay: Cytotoxicity against human A549 assessed as inhibition of cell growth up to 200 uM incubated for 48 hrs in presence of 50 uM chlorambucil by resazurin reduction test
Structure (SMILES),IC50 (Fibroblast) [µM],IC50 (MCF7) [µM],IC50 (M4Beu cell line) [µM],IC50 (PC-3) [µM],IC50 (A549) [µM],IC50 (PA-1) [nM],growth inhibition (GI) (A549 (Homo sapiens) [1]),growth inhibition (GI) (A549 (Homo sapiens) [2])
CC(=O)OC[C@H]1O[C@@H](NC(=O)COC(=O)CCCc2ccc(N(CCCl)CCCl)cc2)[C@H](F)[C@@H](OC(C)=O)[C@@H]1OC(C)=O,> 50,> 50,> 50,> 50,15,3800,–,–
CC(=O)OC[C@H]1O[C@@H](NC(=O)c2ccc(NC(=O)CNC(=O)CCCc3ccc(N(CCCl)CCCl)cc3)cc2)[C@H](F)[C@@H](OC(C)=O)[C@@H]1OC(C)=O,8,7,17.8,6,30,13000,–,–
CC(=O)OC[C@H]1O[C@@H](OC(=O)NCC(=O)Nc2ccc(OC(=O)CCCc3ccc(N(CCCl)CCCl)cc3)cc2)[C@H](F)[C@@H](OC(C)=O)[C@@H]1OC(C)=O,32,39.5,30,> 50,39,9000,–,–
CC(=O)OC[C@H]1O[C@@H](OC(=O)Nc2ccc(OC(=O)CCCc3ccc(N(CCCl)CCCl)cc3)cc2)[C@H](F)[C@@H](OC(C)=O)[C@@H]1OC(C)=O,> 50,> 50,> 50,> 50,22,6000,–,–
CC(=O)OC[C@H]1O[C@@H](NC(=O)c2ccc(OC(=O)CCCc3ccc(N(CCCl)CCCl)cc3)cc2)[C@H](F)[C@@H](OC(C)=O)[C@@H]1OC(C)=O,> 50,> 50,> 50,> 50,19,4000,–,–
CC(=O)OC[C@H]1O[C@@H](OC(=O)NCC(=O)Nc2ccc(NC(=O)CCCc3ccc(N(CCCl)CCCl)cc3)cc2)[C@H](F)[C@@H](OC(C)=O)[C@@H]1OC(C)=O,10,13,18,6.5,13,800,–,–
CC(=O)OC[C@H]1O[C@@H](NC(=O)CC(=O)NCCCc2ccc(N(CCCl)CCCl)cc2)[C@H](F)[C@@H](OC(C)=O)[C@@H]1OC(C)=O,13,9,12,5,8,400,–,–
CC(=O)OC[C@H]1O[C@@H](OC(=O)c2ccc(NC(=O)CCCc3ccc(N(CCCl)CCCl)cc3)cc2)[C@H](F)[C@@H](OC(C)=O)[C@@H]1OC(C)=O,4,6,6,4,1.7,450,–,–
CC(=O)OC[C@H]1O[C@@H](OC(=O)Nc2ccc(NC(=O)CCCc3ccc(N(CCCl)CCCl)cc3)cc2)[C@H](F)[C@@H](OC(C)=O)[C@@H]1OC(C)=O,> 50,35,29,3.6,2,1200,–,–
CC(=O)OC[C@H]1O[C@@H](OC(=O)Nc2ccc(NC(=O)CNC(=O)CCCc3ccc(N(CCCl)CCCl)cc3)cc2)[C@H](F)[C@@H](OC(C)=O)[C@@H]1OC(C)=O,21,15,31,4.9,9,1300,–,–
O=C(O)CCCc1ccc(N(CCCl)CCCl)cc1 [CHLORAMBUCIL],–,–,–,> 100,–,–,–,–
CC(=O)OC[C@H]1OC(OC(C)=O)[C@H](F)[C@@H](OC(C)=O)[C@@H]1OC(C)=O (stereo partly drawn),–,–,–,–,–,–,Active,Active
CC(=O)OC[C@H]1O[C@@H](Oc2ccc(NC(=O)COC(=O)CCCc3ccc(N(CCCl)CCCl)cc3)cc2)[C@H](F)[C@@H](OC(C)=O)[C@@H]1OC(C)=O,32.5,> 50,> 50,> 50,39,7600,–,–
CC(=O)OC[C@H]1O[C@@H](Oc2ccc(NC(=O)CNC(=O)CCCc3ccc(N(CCCl)CCCl)cc3)cc2)[C@H](F)[C@@H](OC(C)=O)[C@@H]1OC(C)=O,17,16,15,7,–,1500,–,–
CC(=O)OC[C@H]1O[C@@H](Oc2ccc(NC(=O)CC(=O)NCCCc3ccc(N(CCCl)CCCl)cc3)cc2)[C@H](F)[C@@H](OC(C)=O)[C@@H]1OC(C)=O,> 50,14,13.8,8,> 50,2000,–,–
CC(=O)OC[C@H]1O[C@@H](Oc2ccc(NC(=O)CNC(=O)CNC(=O)CCCc3ccc(N(CCCl)CCCl)cc3)cc2)[C@H](F)[C@@H](OC(C)=O)[C@@H]1OC(C)=O,> 50,32,> 50,20,> 50,4000,–,–
CC(=O)OC[C@H]1O[C@@H](Oc2ccc(NC(=O)c3ccc(NC(=O)CCCc4ccc(N(CCCl)CCCl)cc4)cc3)cc2)[C@H](F)[C@@H](OC(C)=O)[C@@H]1OC(C)=O,3,3.4,3,2.1,6,–,–,–
OC[C@H]1OC(O)[C@H](F)[C@@H](O)[C@@H]1O (stereo partly drawn),–,–,–,–,–,–,Active,Active
